The source made the active and inactive calls.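 The calls were made as follows, unless noted: active = viability at or below 30% in both replicate assays; inconclusive = viability at or below 30% in just one of the two assays; inactive = the rest.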

The nature of assay [1]: Her2 expression decrease, cell viability multiplex – SKBR3 breast tumor cells, AlphaScreen, ATP viability, primary screen (AID 461;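 active = Her2 level under about 52% in both replicate screens, with viability over 70% of control, limit read from the data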;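 as to Her2 level: lower value means less Her2 protein in the cells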;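 as to viability: percent of carrier control wells set as 100% viability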). To be noted: SKBR3 Her2 protein level, 18-24 h, measured here: SKBR3 viability, ATP luminescence, at 10 µM.
Assay [2] deals with Receptor tyrosine-protein kinase erbB-2 (Homo sapiens) (UniProt P04626). The description is as above. Particulars: 18-24 h, at 10 µM, stronger effect = lower value.
The nature of assay [3]: reduced viability of SK-BR-3 breast cancer cells – cell-based, 24 h, human, pilot screen (AID 572;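 active = viability at or below 10% of carrier control in both of two separate runs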;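 also: compound exposure lasted between 18 and 24 h rather than exactly 24 h; 100% = carrier-treated control wells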). Particulars: SK-BR-3 viability, CellTiter-Glo luminescence, at 10 µM, stronger effect = lower value.
A short description of assay [4]: HUVEC growth inhibition – cell-based, human, primary screen (AID 575).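 Also: 100% = median of untreated cell wells with 0.1% DMSO on each plate.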 To be noted: HUVEC proliferation, CellTiter-Glo luminescence, 72 h; at 10 µM; stronger effect = lower value. The method, boiled down: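 System: primary human umbilical vein endothelial cells; Quantity: 1250 endothelial cells in each well; Buffer or medium: supplemented EBM, 2% fetal bovine serum; Doses: one dose, 10 µM final, 0.1% DMSO; Incubation: 72 h compound incubation; Technique: ATP-based CellTiter-Glo luminescent read; Evaluation: percent of median DMSO-control luminescence; Controls: vehicle and MePR control wells.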

The nature of assay [5]: H69AR cell proliferation blockers – human, duplicate replicates, primary screen (AID 580;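 active = viability at or under a set limit in both replicates, limit being median viability minus 3 SD, cut at about 48% in these data, passing the limit was not always enough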;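 also: 100% = mean luminescence of untreated wells and 0% = no signal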). Particulars: H69AR lung tumor cells viability, ATP luminescence, 72 h; at 10 µM; stronger effect = lower value.
Assay [6] is described as follows: MRP1 drug-resistance reversers in H69AR cells – cell-based, doxorubicin co-treatment, pilot screen (AID 601;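 active = viability loss from added drug above about 55%, and viability with drug at most 40%, in both replicates, limit read from the data, passing the limit was not always enough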). To be noted: CellTiter-Glo, 72 h, at 10 µM; for differential viability (reversal): stronger effect = higher value.
A short description of assay [7]: yeast transport mutant growth inhibition pilot in 384-well plates, post-Golgi transport modulator project (AID 636; in the data active = inhibition above about 31%). To be noted: absorbance 615 nm, about 18 h, stronger effect = higher value.
A short description of assay [8]: growth suppression of yeast trafficking mutant, preliminary HTS, modulators of trafficking downstream of Golgi apparatus project, 1536-format plate, OD 615 nm (AID 637; in the data active = inhibition above about 30%). To be noted: yeast transport mutant growth, absorbance 615 nm, 18 h; stronger effect = higher value.
The mark [9] stands for this setting: H69AR cells + 2 uM doxorubicin, measured here: viability with 2 uM doxorubicin, stronger effect = lower value.
Where [10] appears, read: H69AR cells, compound alone cytotoxicity.

Chain of Receptor tyrosine-protein kinase erbB-2 (Homo sapiens) (P04626 whole entry, looked up): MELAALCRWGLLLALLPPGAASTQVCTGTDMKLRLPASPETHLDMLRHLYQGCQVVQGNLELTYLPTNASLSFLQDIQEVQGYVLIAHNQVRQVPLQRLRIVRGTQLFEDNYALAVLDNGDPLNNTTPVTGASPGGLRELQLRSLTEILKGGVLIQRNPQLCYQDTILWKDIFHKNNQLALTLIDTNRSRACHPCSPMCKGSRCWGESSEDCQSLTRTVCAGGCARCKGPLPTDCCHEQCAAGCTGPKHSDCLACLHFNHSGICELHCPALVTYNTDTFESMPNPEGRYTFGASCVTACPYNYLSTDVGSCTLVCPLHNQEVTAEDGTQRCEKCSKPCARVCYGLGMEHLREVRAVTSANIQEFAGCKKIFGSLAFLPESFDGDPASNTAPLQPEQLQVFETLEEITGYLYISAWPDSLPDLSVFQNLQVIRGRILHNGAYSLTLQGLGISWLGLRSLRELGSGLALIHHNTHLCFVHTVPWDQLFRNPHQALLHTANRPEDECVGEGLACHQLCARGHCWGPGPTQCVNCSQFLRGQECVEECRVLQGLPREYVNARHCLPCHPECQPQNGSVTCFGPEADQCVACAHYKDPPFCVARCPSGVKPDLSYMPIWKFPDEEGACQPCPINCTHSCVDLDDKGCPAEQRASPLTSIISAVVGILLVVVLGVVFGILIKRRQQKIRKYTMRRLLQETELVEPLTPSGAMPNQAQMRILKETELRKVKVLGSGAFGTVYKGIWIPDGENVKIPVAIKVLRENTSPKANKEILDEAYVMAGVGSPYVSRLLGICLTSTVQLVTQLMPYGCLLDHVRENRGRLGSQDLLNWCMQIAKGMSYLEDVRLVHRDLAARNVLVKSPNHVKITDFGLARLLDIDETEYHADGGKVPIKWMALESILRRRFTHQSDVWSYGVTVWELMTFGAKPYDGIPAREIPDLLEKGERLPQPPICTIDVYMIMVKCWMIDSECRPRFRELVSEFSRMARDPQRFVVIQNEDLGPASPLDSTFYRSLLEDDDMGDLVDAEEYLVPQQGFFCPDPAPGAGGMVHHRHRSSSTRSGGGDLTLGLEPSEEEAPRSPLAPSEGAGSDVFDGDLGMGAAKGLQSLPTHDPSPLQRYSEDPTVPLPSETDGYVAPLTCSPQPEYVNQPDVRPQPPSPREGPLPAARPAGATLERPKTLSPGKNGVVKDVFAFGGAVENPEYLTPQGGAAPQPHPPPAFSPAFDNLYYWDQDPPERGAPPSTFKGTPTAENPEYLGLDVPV

Regarding `CCC(=O)NC1(C(F)(F)F)C(=O)NC(C)=C1C#N` (stereo not given), the viability in assay [1] is 102%; in assay [3] it was 102% (inactive); in assay [4], 101% (inactive); in assay [5], 97.9% (inactive); in assay [6] (setting [9]), 92.7%; in assay [6] (setting [10]), 97.9%. In addition, the Her2 level in assay [2] was 84.5% (inactive). The differential viability (reversal) in assay [6] (H69AR cells + 2 uM doxorubicin) is 5.2% (inactive). Also, the inhibition in assay [7] was -4.74% (inactive); in assay [8], 1.59% (inactive).

In the case of `COc1ccc(S(=O)(=O)N(C)c2ccc(C(=O)N3CCOCC3)cc2)cc1`, the viability in assay [1] is 79.5%; in assay [3] it was 79.5% (inactive); in assay [4], 94.4% (inactive); in assay [5] it was 95.2% (inactive); in assay [6] (setting [9]), 91.5%; in assay [6] (setting [10]) it was 95.2%. For the same compound, the Her2 level in assay [2] was 89.5% (inactive). Also, the differential viability (reversal) in assay [6] (H69AR cells + 2 uM doxorubicin) was 3.61% (inactive). In addition, the results for the inhibition in assay [7] and in assay [8] were -0.92% (inactive) and 1.8% (inactive), respectively.

`COC(=O)[C@H](C)NC(=O)Nc1cc(OC)ccc1OC`: the viability in assay [1] is 121%; in assay [3], 121% (inactive); in assay [4] it was 61.1% (inactive); in assay [5], 75.1% (inactive); in assay [6] (setting [9]), 50.1%; in assay [6] (setting [10]) it was 75.1%. In addition, in assay [2], the Her2 level was 81.5% (inactive). In addition, the differential viability (reversal) in assay [6] (H69AR cells + 2 uM doxorubicin) was 25% (inactive). Further, the inhibition was -2.34% (inactive) in assay [7] and -0.48% (inactive) in assay [8].

On to `COc1ccc(-n2c(Cc3cccn3C)nnc2SCC(=O)Nc2cccc(C)c2C)cc1`, for which the viability was 88.5% in assay [1]; 88.5% (inactive) in assay [3]; 91.4% (inactive) in assay [4]; 93.8% (inactive) in assay [5]; 96.7% in assay [6] (setting [9]); 93.8% in assay [6] (setting [10]). Besides, the Her2 level in assay [2] was 97% (inactive). Further, the differential viability (reversal) in assay [6] (H69AR cells + 2 uM doxorubicin) is -2.92% (inactive). Besides, the inhibition is -0.64% (inactive) in assay [7] and -6.67% (inactive) in assay [8].

`CCCN(CCC)S(=O)(=O)c1ccc(C(=O)Nc2nnc(-c3cccc(OC)c3)o2)cc1`: the viability is 98.5% in assay [1]; 98.5% (inactive) in assay [3]; 8.23% (active) in assay [4]; 15.3% (active) in assay [5]; 22.3% in assay [6] (setting [9]); 15.3% in assay [6] (setting [10]). Further, in assay [2], the Her2 level is 89% (inactive). Besides, in assay [6] (H69AR cells + 2 uM doxorubicin), the differential viability (reversal) is -7.05% (inactive). For the same compound, the inhibition in assay [7] is -5.79% (inactive); in assay [8], -1.64% (inactive).

On to `COc1ccc(-c2cc(C(F)(F)F)n3ncc(C(=O)NCC4CCCO4)c3n2)cc1` (stereo not given), for which the viability in assay [1] is 84%; in assay [3], 84% (inactive); in assay [4], 78.9% (inactive); in assay [5] it was 41.7% (active); in assay [6] (setting [9]), 47.6%; in assay [6] (setting [10]), 41.7%. In addition, the Her2 level in assay [2] is 116% (inactive). Besides, the differential viability (reversal) in assay [6] (H69AR cells + 2 uM doxorubicin) is -5.95% (inactive). Besides, the results for the inhibition in assay [7] and in assay [8] were -1.54% (inactive) and -3.67% (inactive), respectively.

For the compound `CCOc1cc(-c2nc3ccccn3c2NCC2CCCO2)ccc1O` (stereo not given), the viability in assay [1] is 69.5%; in assay [3], 69.5% (inactive); in assay [4], 88.7% (inactive); in assay [5], 40.7% (active); in assay [6] (setting [9]), 35.6%; in assay [6] (setting [10]), 40.7%. In assay [2], the Her2 level is 111% (inactive). In addition, the differential viability (reversal) in assay [6] (H69AR cells + 2 uM doxorubicin) was 5.11% (inactive). For the same compound, the inhibition was 4.27% (inactive) in assay [7] and 24% (inactive) in assay [8].

For `CC1CN(c2nc3ccccn3c(=O)c2/C=C(\C#N)S(=O)(=O)c2ccccc2)CC(C)O1` (stereo not given), the viability in assay [1] is 93.5%; in assay [3], 93.5% (inactive); in assay [4], 96.3% (inactive); in assay [5] it was 90% (inactive); in assay [6] (setting [9]), 31%; in assay [6] (setting [10]) it was 90%. Also, in assay [2], the Her2 level is 106% (inactive). Also, the differential viability (reversal) in assay [6] (H69AR cells + 2 uM doxorubicin) is 59% (active). Moreover, the figures for the inhibition in assay [7] and in assay [8] were -0.53% (inactive) and -14.4% (inactive), respectively.

Consider `Cc1ccc(S(=O)(=O)N2CCN(C(=O)CN3C(=O)NC4(CCOc5ccccc54)C3=O)CC2)cc1` (stereo not given), for which the viability in assay [1] is 98.5%; in assay [3] it was 98.5% (inactive); in assay [4] it was 102% (inactive); in assay [5], 101% (inactive); in assay [6] (setting [9]), 99.8%; in assay [6] (setting [10]), 101%. Further, in assay [2], the Her2 level is 108% (inactive). Besides, in assay [6] (H69AR cells + 2 uM doxorubicin), the differential viability (reversal) is 1.57% (inactive). Moreover, the inhibition in assay [7] is 4.08% (inactive); in assay [8], -1.09% (inactive).

For the compound `COCCNc1oc(-c2ccc(C)cc2)nc1C#N`, the viability in assay [1] was 102%; in assay [3] it was 102% (inactive); in assay [4], 113% (inactive); in assay [5], 85.9% (inactive); in assay [6] (setting [9]), 77.5%; in assay [6] (setting [10]) it was 85.9%. Moreover, in assay [2], the Her2 level is 81% (inactive). Also, in assay [6] (H69AR cells + 2 uM doxorubicin), the differential viability (reversal) is 8.44% (inactive). The inhibition was -4.46% (inactive) in assay [7] and 3.33% (inactive) in assay [8].

As to `O=C(O)CCc1ccc(-c2ccc(F)cc2)n1CC(=O)O`, the viability is 94.5% in assay [1]; 94.5% (inactive) in assay [3]; 106% (inactive) in assay [4]; 98% (inactive) in assay [5]; 87.2% in assay [6] (setting [9]); 98% in assay [6] (setting [10]). The Her2 level in assay [2] is 87% (inactive). In addition, the differential viability (reversal) in assay [6] (H69AR cells + 2 uM doxorubicin) was 10.8% (inactive). Besides, the results for the inhibition in assay [7] and in assay [8] were -7.12% (inactive) and -1.43% (inactive), respectively.

With `Cc1ccccc1C1CC(c2ccccc2)Nc2ncnn21` (stereo not given), the viability was 90% in assay [1]; 90% (inactive) in assay [3]; 94.8% (inactive) in assay [4]; 64.2% (inactive) in assay [5]; 95.3% in assay [6] (setting [9]); 64.2% in assay [6] (setting [10]). Moreover, the Her2 level in assay [2] was 87.5% (inactive). Moreover, the differential viability (reversal) in assay [6] (H69AR cells + 2 uM doxorubicin) is -31.1% (inactive). Besides, the inhibition in assay [7] was 1.47% (inactive); in assay [8], -6.39% (inactive).

`Cc1ccc(C(c2nnnn2CCC(C)C)N2CCN(C)CC2)cc1` (stereo not given): the viability in assay [1] is 90.5%; in assay [3], 90.5% (inactive); in assay [4] it was 97.9% (inactive); in assay [5] it was 98.8% (inactive); in assay [6] (setting [9]) it was 93.2%; in assay [6] (setting [10]), 98.8%. In addition, the Her2 level in assay [2] is 84% (inactive). Moreover, the differential viability (reversal) in assay [6] (H69AR cells + 2 uM doxorubicin) was 5.6% (inactive). The inhibition was -6.67% (inactive) in assay [7] and 1.97% (inactive) in assay [8].

Consider `CCCC(=O)N(Cc1cc2ccccc2[nH]c1=O)c1ccccc1OC`, for which the viability was 97% in assay [1]; 97% (inactive) in assay [3]; 105% (inactive) in assay [4]; 105% (inactive) in assay [5]; 99.5% in assay [6] (setting [9]); 105% in assay [6] (setting [10]). For the same compound, the Her2 level in assay [2] was 94.5% (inactive). For the same compound, in assay [6] (H69AR cells + 2 uM doxorubicin), the differential viability (reversal) is 5.2% (inactive). For the same compound, the inhibition in assay [7] was -0.26% (inactive); in assay [8], 12.3% (inactive).

`COC(=O)c1ccc(-c2ccc(CNCC(O)c3ccccc3)o2)cc1` (stereo not given): the viability in assay [1] was 111%; in assay [3], 111% (inactive); in assay [4], 88.8% (inactive); in assay [5] it was 101% (inactive); in assay [6] (setting [9]), 92.2%; in assay [6] (setting [10]), 101%. Besides, in assay [2], the Her2 level is 101% (inactive). Further, the differential viability (reversal) in assay [6] (H69AR cells + 2 uM doxorubicin) is 8.78% (inactive). For the same compound, the figures for the inhibition in assay [7] and in assay [8] were -2.03% (inactive) and 1.83% (inactive), respectively.

For the compound `Cc1cc(C(=O)N2CCN(C/C=C/c3ccccc3)CC2)no1`, the viability in assay [1] was 92.5%; in assay [3], 92.5% (inactive); in assay [4], 93.8% (inactive); in assay [5], 93.2% (inactive); in assay [6] (setting [9]) it was 92.5%; in assay [6] (setting [10]), 93.2%. Further, in assay [2], the Her2 level is 97.5% (inactive). In addition, in assay [6] (H69AR cells + 2 uM doxorubicin), the differential viability (reversal) is 0.745% (inactive). Moreover, the inhibition was -4.05% (inactive) in assay [7] and 2.62% (inactive) in assay [8].

These data come from PubChem BioAssay.
